For 167 variants, yeast fitness results are on record in the RNAGym collection of RNA variant scans (doi:10.1126/science.aae0568).

Fewer inactive variants are shown than the library holds. Where only a bound is given, the exact number is not on record here.

Sequences and labels used below:
B1: tRNA (parent)
chain: GUUCCGUUGGCGUAAUGGUAACGCGUCUCCCUCCUAAGGAGAAGACUGCGGGUUCGAGUCCCGUACGGAACG

In this data set the parent is B1. In words: yeast fitness relative to wild type (ratio to wild type); higher = fitter; tRNA-Arg(CCU), competitive growth, 37 C, YPD. The procedure, abridged:
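The tRNA-Arg(CCU) gene variants were made by chemical synthesis with a 3% per-site mutation rate at 69 sites and inserted at the native genomic locus of Saccharomyces cerevisiae. After pooling, the strains were competed in YPD at 37°C for 24 hours in six parallel replicates. Gene amplicons from the start population and each end population were read by 100-nucleotide paired-end sequencing, and Darwinian fitness relative to wild type was taken from genotype frequency changes. Genotypes needed ≥ 100 starting reads, and estimates < 0.5 were set to 0.5.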
As for C4U G23C A36C A70U, the yeast fitness was not above 0.5.

With U3A C31U, the yeast fitness came to 1.02.

Regarding U7A G17A G23A A45C U47A G50A, the yeast fitness was not above 0.5.

Turning to C5A C33U G56A, the yeast fitness is not above 0.5.

Regarding C31G G41C, the yeast fitness was found to be 0.696.

With C4A A15U G18C G56C G67A, the yeast fitness is not above 0.5.

As to U3G U13G A14C G39C G41A C60G C61U C62G A65U, the yeast fitness stood at 0.543.

With C4A C11G A69U, the yeast fitness was not above 0.5.

For the variant U8C A42G, the yeast fitness came to 0.995.

For the variant G6C C55U, the yeast fitness was found to be 0.873.

Turning to U28C C30G C49G, the yeast fitness is not above 0.5.

Turning to C11U G12C A21U U32A, the yeast fitness is 0.694.

Consider G12A C27U C30A C55U A57C, for which the yeast fitness is not above 0.5.

In the case of C4G U47A, the yeast fitness came out at 0.854.

Consider U13C C29G A36G G41A G48C, for which the yeast fitness is not above 0.5.

For G44A G58U A69C, the yeast fitness was not above 0.5.

With C46U C62G, the yeast fitness stood at 0.969.

C24U G48A U64A: the yeast fitness is not above 0.5.

For the variant G10A C11G G44A C49G A65U, the yeast fitness is not above 0.5.

For A15C C49A G68C, the yeast fitness was not above 0.5.

As for C22U G39A, the yeast fitness came out at 0.693.

For A21U C22A G50C G67A, the yeast fitness was not above 0.5.

In the case of G10C C24U C61G C66U A69U, the yeast fitness is not above 0.5.

For C5A G39C C46G, the yeast fitness was determined as 0.547.

For A20U C22A A45C U53A, the yeast fitness is 0.594.

Consider A21C A37G U59G, for which the yeast fitness was not above 0.5.

G10A C61G C66U A69U: the yeast fitness is not above 0.5.

With A21U A57U G68C, the yeast fitness is not above 0.5.

Turning to U3A U35G A43U A57C, the yeast fitness was not above 0.5.

With G6A C24U C61G C66U A70G, the yeast fitness is not above 0.5.

For U7A G44C C49U C61A C62U C66U, the yeast fitness was not above 0.5.

As for C31U U59A C60G, the yeast fitness came out at 0.516.

With A21G U32C U59G C66U A70C, the yeast fitness was determined as 0.703.

Turning to A20G C29A G68A, the yeast fitness came to 0.613.

As for C11G C30U G41C G50A G67C, the yeast fitness was not above 0.5.

Turning to C4G G10A G41C C62G, the yeast fitness is 0.572.

On to U7G A15C A21C U28A G51A C60U C62U, for which the yeast fitness amounted to 0.653.

Turning to U28C A45G C66U, the yeast fitness came to 0.72.

G18C C22G C55A A70U: the yeast fitness was not above 0.5.

For the variant G67A G68A, the yeast fitness came out at 0.85.

On to C11U A15C G44A A65U, for which the yeast fitness was not above 0.5.

As to C11U U16C C27G C34G G67A, the yeast fitness is not above 0.5.

Turning to C46U G67U, the yeast fitness amounted to 0.869.

For the variant C4A C27A, the yeast fitness was 0.798.

Turning to C4U C66G, the yeast fitness stood at 0.75.

Consider U13A G23A, for which the yeast fitness stood at 0.659.

With C46U U47G, the yeast fitness was found to be 0.823.

Consider C11U U16A C24G A42C, for which the yeast fitness was not above 0.5.

Turning to U19G U35C A43U A65G G68A, the yeast fitness is not above 0.5.

Regarding C4U A15C G63C, the yeast fitness was 0.556.

As for C11U U19G U35G, the yeast fitness is not above 0.5.

Regarding C24U A36G C61A, the yeast fitness was not above 0.5.

On to G6A A14U C55U C61A, for which the yeast fitness is not above 0.5.

A14C A36G A42C: the yeast fitness was found to be 0.533.

For the variant A43U C60G C62G, the yeast fitness was not above 0.5.

In the case of G23A G38A, the yeast fitness was determined as 0.643.

As to G6A A14C A37U U54A, the yeast fitness is not above 0.5.

In the case of G38C A42G, the yeast fitness is 0.655.

On to C49G C60U A69G, for which the yeast fitness was not above 0.5.

U8C G56A A69C: the yeast fitness amounted to 0.836.

As to C5U A43U C49U C61A C66U, the yeast fitness was not above 0.5.

With A14G C29A, the yeast fitness was 0.581.

In the case of G17A C46A C61G A69G, the yeast fitness is not above 0.5.

As to U2G C33U G58C, the yeast fitness was 0.566.

On to C24G U32C, for which the yeast fitness came out at 0.599.

U16G A69C: the yeast fitness was 1.04.

Take C49G A57G C61U: the yeast fitness was 0.584.

On to U2A C5G C11G A14U A15U U16C C29U, for which the yeast fitness is not above 0.5.

On to G17A A37G A43C, for which the yeast fitness was not above 0.5.

For the variant C27A C30A U35C C46G, the yeast fitness was not above 0.5.

For A15G C61U, the yeast fitness amounted to 0.65.

On to G17A C27U U35C C61G, for which the yeast fitness was not above 0.5.

Turning to U16C C34A G41A, the yeast fitness was not above 0.5.

In the case of C4G A45C, the yeast fitness is 0.767.

In the case of A15U U53A G63A, the yeast fitness is not above 0.5.

U3G A14U C29U A37G: the yeast fitness is not above 0.5.

As for C4U C24G A57G, the yeast fitness is not above 0.5.

In the case of A20U C49G A69U, the yeast fitness was determined as 0.677.

As for C11U A15U C60U G67C, the yeast fitness was not above 0.5.

As to C11A U16C U28C U32G C49G C55A, the yeast fitness is not above 0.5.

C30A A57U C61U A69G: the yeast fitness was not above 0.5.

Consider G12C C27G U32C A37G, for which the yeast fitness was not above 0.5.

In the case of A21G C31U A37G C62G, the yeast fitness is not above 0.5.

As for U13C G38C A43C G51C G56C, the yeast fitness was 0.531.

Turning to G17A U19A G23A C31U C34A A43U, the yeast fitness was not above 0.5.

With C60A, the yeast fitness worked out at 0.613.

A15U G38C G51C A70C: the yeast fitness is not above 0.5.

Regarding C30U A43C G52A C66U, the yeast fitness is not above 0.5.

Consider A15C C22U U26G G52A, for which the yeast fitness amounted to 0.732.

For the variant A15C U53A, the yeast fitness is 0.578.

For the variant A14U U53A A65U, the yeast fitness was not above 0.5.

Consider U19C C31U G56A G67A, for which the yeast fitness turned out to be 0.601.

On to G12A C46U A65U, for which the yeast fitness turned out to be 0.998.

As to G12C U16A G23C C29A C60A, the yeast fitness was not above 0.5.

U19C A43U C49U: the yeast fitness was determined as 0.698.

Regarding C5U A14U C27G G38C G63A, the yeast fitness is not above 0.5.

For the variant U2A G17C C46U, the yeast fitness was not above 0.5.

Consider C4A A14G C49A, for which the yeast fitness is not above 0.5.

On to A45C C46G G56C, for which the yeast fitness was 0.563.

For A43C G51C, the yeast fitness amounted to 0.587.

For G12A U13C A15G U64C, the yeast fitness stood at 0.738.

On to C5A U7C C62U, for which the yeast fitness was not above 0.5.

As for C62A G63A A70C, the yeast fitness came to 0.54.

As to U2C C27G U28A A43U, the yeast fitness is 0.629.

As for C5A C11A A42U U53A A57C A65G, the yeast fitness is not above 0.5.

On to U19G C22U C31U A40U C55G A65C, for which the yeast fitness was not above 0.5.

As to A42G G51U A57U G67A, the yeast fitness was not above 0.5.

Turning to C22U C29U C33U A37C A43U C55A, the yeast fitness is not above 0.5.

With C11A C27U G41C A42G C60G, the yeast fitness is not above 0.5.

As to G9C C22U U47C, the yeast fitness stood at 0.694.

Turning to A40C A42C U53A, the yeast fitness was not above 0.5.

G9C A15C U16A A70C: the yeast fitness was not above 0.5.

In the case of U2A U16G A70C, the yeast fitness is 0.835.

As for G12A G41C, the yeast fitness was 0.864.

Consider G12A A15U, for which the yeast fitness was 0.782.

A14U A20U A42G A65C A69C A70G: the yeast fitness is not above 0.5.

On to U3A G41C U53G, for which the yeast fitness is not above 0.5.

Take G10C C31G U32C A36U A57U C60G: the yeast fitness is not above 0.5.

Take C27U C29U A36C: the yeast fitness was not above 0.5.

As to G6A G44U C66U, the yeast fitness came out at 0.601.

As to U26A C34U U47G U64A, the yeast fitness was not above 0.5.

As to C4A U7G G12C C29A C30U C34U C61U C66A, the yeast fitness is not above 0.5.

In the case of C5U C22G A40G C46U C62U, the yeast fitness was not above 0.5.

As for G38A G67C, the yeast fitness was determined as 0.776.

Turning to A45C U54C C66U, the yeast fitness is 0.606.

Consider C24U U59A C62A A69C, for which the yeast fitness turned out to be 0.552.

C5U G56A G68C A69U: the yeast fitness was not above 0.5.

As for G6C C22U, the yeast fitness was found to be 0.706.

Take U2C G23C C33A G50C G58C A70G: the yeast fitness is not above 0.5.

As for G38C C62U A70U, the yeast fitness is 0.533.

On to G39A G52C C55G G63A, for which the yeast fitness was not above 0.5.

Consider U3G C27U, for which the yeast fitness amounted to 0.798.

Consider A40G A57U C60U A70G, for which the yeast fitness came out at 0.624.

Take G10A U19A A40C: the yeast fitness is not above 0.5.

On to A14G U16A C24G A45G C62A A69C, for which the yeast fitness was not above 0.5.

On to U35C C60G C61U, for which the yeast fitness was not above 0.5.

Consider U28A C34A A40G C66A, for which the yeast fitness is not above 0.5.

For the variant G6C G12A A37C G51A U53C C62A, the yeast fitness was not above 0.5.

Turning to A14U G68C, the yeast fitness was 0.694.

Regarding U13G A70C, the yeast fitness came out at 0.843.

Turning to G12A A15C C31U C62U C66G A70G, the yeast fitness was not above 0.5.

In the case of A15G C31G A40U, the yeast fitness turned out to be 0.586.

Consider G23C C29G A43U G50A G63A A65C, for which the yeast fitness is not above 0.5.

G6C U16A: the yeast fitness worked out at 0.631.

Regarding C27G C46U C60U A69U, the yeast fitness is not above 0.5.

Take G9A A43G G63A: the yeast fitness is not above 0.5.

In the case of C4A C5A A20U C46U G48A, the yeast fitness was not above 0.5.

Consider G41C C61A, for which the yeast fitness was determined as 0.593.

Turning to G12A C27G U32G G67C, the yeast fitness is not above 0.5.

As for A15C U28C A43U, the yeast fitness is not above 0.5.

Regarding A43G G51A C55G C60U, the yeast fitness was not above 0.5.

Consider C31U C46U G51A A65C, for which the yeast fitness turned out to be 0.643.

U8C G17C C22U C34A: the yeast fitness is not above 0.5.

Consider U3C A43U G44C U64C, for which the yeast fitness came out at 0.567.

Take C4G U35A U54C C61G: the yeast fitness turned out to be 0.765.

C4G G18C C62G: the yeast fitness was not above 0.5.

As for C4U G9A C33G G67A, the yeast fitness is not above 0.5.

In the case of C5U G9A C61U, the yeast fitness is 0.732.

For G6C G12A C27U G39C G63A, the yeast fitness was not above 0.5.

As for U3A G9C C34U, the yeast fitness came out at 0.548.

Take C55A C60A: the yeast fitness amounted to 0.624.

Take U7C U28A G67A: the yeast fitness was determined as 0.528.

As for G44C C46A A69U, the yeast fitness was determined as 0.726.

In the case of A20G C31G, the yeast fitness came to 0.966.

Turning to U3C G9A, the yeast fitness worked out at 1.04.

As to G9A A14U C29G C34A C62U, the yeast fitness was not above 0.5.

On to C5A C27A U28G, for which the yeast fitness is 0.617.
